Laboratory results published in ChEMBL document CHEMBL1155455.
Activity calls are given as the source filed them. No cut-off for these calls is given here.

Tests used:
Rattus norvegicus [1] = test: Antidiuretic activity in sc dosed Sprague-Dawley rat assessed as inhibition of U50488-induced urine output administered immediately after water loading measured after 5 hrs on week 1; type: functional, organism-based
Method in brief: (§1)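 Adult male Sprague-Dawley rats, groups of four. […] Urine collected hourly for 5 h in metabolic chambers, at week 0 and week 1 without redosing. Analysis by repeated-measures ANOVA and Dunnett's test.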

Rattus norvegicus [2] = test: Antidiuretic activity in sc dosed Sprague-Dawley rat assessed as inhibition of U50488-induced urine output administered immediately after water loading measured 5 hrs after first dose; type: functional, organism-based; method in brief: as §1

Structure (SMILES): CC(C)[C@@H](CN1CC[C@@](C)(c2cccc(O)c2)[C@@H](C)C1)NC(=O)[C@@H]1CCc2cc(O)ccc2C1
- Activity (Rattus norvegicus [1]): inactive
- Activity (Rattus norvegicus [2]): Dose-dependent effect

Structure (SMILES): CC(C)[C@@H](CN1CC[C@@](C)(c2cccc(O)c2)[C@@H](C)C1)NC(=O)[C@H]1Cc2ccc(O)cc2CN1
- Activity (Rattus norvegicus [1]): Dose-dependent effect
- Activity (Rattus norvegicus [2]): Dose-dependent effect
